The record followed here is ChEMBL document CHEMBL1156054, “Allosteric functional switch of neurokinin A-mediated signaling at the neurokinin NK2 receptor: structural exploration” (J Med Chem, 2009).

Activity calls are given as the source filed them. The rule behind the calls is not given here.

The target in test [1] is T1, Substance-K receptor (Rattus norvegicus) (UniProt P16610).
T1 sequence (whole entry): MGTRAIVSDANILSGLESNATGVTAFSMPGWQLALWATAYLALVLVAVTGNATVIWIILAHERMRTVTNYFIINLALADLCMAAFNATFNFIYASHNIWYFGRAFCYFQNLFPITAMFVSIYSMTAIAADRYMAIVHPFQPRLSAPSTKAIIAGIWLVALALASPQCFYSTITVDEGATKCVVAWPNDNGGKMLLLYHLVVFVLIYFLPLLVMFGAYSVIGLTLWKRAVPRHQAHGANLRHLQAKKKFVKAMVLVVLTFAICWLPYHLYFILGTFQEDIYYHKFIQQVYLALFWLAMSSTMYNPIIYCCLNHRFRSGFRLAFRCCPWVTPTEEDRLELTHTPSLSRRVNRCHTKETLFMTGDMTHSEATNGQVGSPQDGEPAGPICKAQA
The test can be described thus: Allosteric modulation of rat NK2 receptor expressed in HEK293 cells assessed as formation of active receptor calcium-triggering conformation at 10 uM in presence of 20nM NKA-Bo by FRET assay. In kind it is functional, cell-based. In a few lines:
(§1)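 HEK293 cells stably expressing EGFP-fused rat NK2 receptor (hygromycin B 500 μg/mL selection) are suspended in Hepes-BSA buffer, pH 7.4, with protease inhibitors. EGFP emission is read at 510 nm with 470 nm excitation. 20 nM NKA-Bo is added at 50 s, compound (10 μM) at 450 s for 150 s, then excess unlabeled NKA at 600 s.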

The target in test [2] is T1, Substance-K receptor (Rattus norvegicus). The test can be described thus: Inhibition of NKA-Bo binding to rat NK2 receptor expressed in HEK293 cells at 10 uM by FRET assay relative to neurokinin A. In kind it is cell-based. In a few lines:
as §1

Test [3] has the same target. Nature of the test: Allosteric modulation of rat NK2 receptor expressed in HEK293 cells assessed as formation of active receptor cAMP-producing conformation at 50 uM in presence of 20nM NKA-Bo by FRET assay. In kind it is functional, cell-based.
The target is the same in test [4]. Nature of the test: Allosteric modulation of rat NK2 receptor expressed in HEK293 cells assessed as formation of active receptor cAMP-producing conformation at 10 uM in presence of 20nM NKA-Bo by FRET assay. The test is classed as functional, cell-based. The method, boiled down: as §1
Test [5] has the same target. The test can be described thus: Allosteric modulation of rat NK2 receptor expressed in HEK293 cells assessed as enhancement of neurokinin A-induced intracellular calcium level at 20 uM by spectrofluorimetry. In kind it is functional, cell-based.
Test [6] shares this target. Nature of the test: Allosteric modulation of rat NK2 receptor expressed in HEK293 cells assessed as formation of active receptor calcium-triggering conformation at 50 uM in presence of 20nM NKA-Bo by FRET assay. The test is classed as functional, cell-based.
Test [7] has the same target. The test can be described thus: Allosteric modulation of rat NK2 receptor expressed in HEK293 cells assessed as reduction of neurokinin A-induced cAMP production at 10 uM by radioimmunoassay. The test is classed as functional, cell-based. More on the design: scale not given: the % may be the effect or the level left. In a few lines:
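HEK293 cells expressing NK2 receptor are seeded at 50000 on collagen-coated wells and cultured 3 days (~80% confluency). They are stimulated with increasing NKA concentrations with or without 10 μM compound. The reaction is stopped with ice-cold 0.2 M HCl and cAMP is measured by radioimmunoassay. Values are mean ± SD of six determinations; the change in maximal response amplitude is reported.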

As for `O=C(CN(Cc1ccccc1)Cc1ccc2ccccc2c1)OCCN1CCOCC1`, in test [1], the Activity came out at 42%. This compound gave an inhibition in test [2] of 0%.

Consider `O=C(O)CCCCN(Cc1ccccc1)Cc1ccc2ccccc2c1`, for which the Activity in test [1] is 44%. The compound also had an inhibition in test [2] of 0%.

Take `COc1ccc(CN(CC#N)Cc2ccc3ccccc3c2)cc1`: in test [1], the Activity worked out at 54%. The inhibition in test [2] came out at 0%.

Regarding `COc1ccc(CN(CC#N)Cc2ccccc2)cc1`, the Activity in test [1] was determined as 49%. In test [2], this compound returned an inhibition of 0%.

`N#CCN(Cc1ccc(CCc2ccccc2)cc1)Cc1ccc2ccccc2c1`: the Activity in test [1] stood at 39%. Moreover, the inhibition in test [2] was 20%.

Take `c1ccc(CN(Cc2ccc3ccccc3c2)c2ccccn2)cc1`: the Activity in test [1] came out at 56%. In test [2], this compound showed an inhibition of 17%.

On to `CCOC(=O)CN(Cc1ccccc1)Cc1ccc2ccccc2c1`, for which, in test [1], the Activity was found to be 51%. Besides, the inhibition in test [2] came out at 0%.

In the case of `CCCCCCCCCCCCCCCCOC(=O)CN(Cc1ccccc1)Cc1ccc2ccccc2c1`, the Activity in test [1] worked out at 38%. The same compound displayed an inhibition in test [2] of 0%.

Take `N#CCN(Cc1ccccc1)Cc1cccc(Cl)c1`: the Activity in test [1] turned out to be 45%. In addition, the inhibition in test [2] came to 0%.

With `c1ccc(CN(Cc2ccc3ccccc3c2)c2ccncn2)cc1`, the Activity in test [1] was 61%. The compound further showed an inhibition in test [2] of 34%.

Turning to `N#CCN(Cc1ccccc1)Cc1ccc2ccccc2n1`, the Activity in test [1] came out at 47%. The compound further showed an inhibition in test [2] of 0%.

Turning to `N#CCN(Cc1ccccc1)Cc1ccc(Cl)cc1`, the Activity in test [1] was 53%. Besides, in test [2], the inhibition came out at 0%.

Turning to `CN1CCN(C(=O)CN(Cc2ccccc2)Cc2ccc3ccccc3c2)CC1`, the Activity in test [1] is 58%. The same compound had an inhibition in test [2] of 0%.

For `O=C(CN(Cc1ccccc1)Cc1ccc2ccccc2c1)N1CCCCC1`, the Activity in test [1] is 44%. This compound also gave an inhibition in test [2] of 0%.

On to `N#CCN(Cc1ccccc1)Cc1ccc2ccccc2c1`, for which the Activity in test [3] came to 5%; in test [4], 50%; in test [1] it was 50%; in test [6], 95%; in test [7] it was 33%. In addition, the result in test [5] was inactive. The inhibition in test [2] turned out to be 0%.

Take `N#CCN(Cc1ccc2ccccc2c1)Cc1ccccc1Br`: the Activity in test [1] is 43%. For the same compound, in test [2], the inhibition came out at 0%.

Consider `N#CCN(C/C=C/c1ccccc1)Cc1ccccc1`, for which the Activity in test [1] amounted to 47%. Moreover, the inhibition in test [2] was 0%.

Regarding `c1ccc(CN(Cc2ccc3ccccc3c2)c2cccnc2)cc1`, the Activity in test [1] amounted to 59%. Besides, in test [2], the inhibition came out at 0%.

On to `O=C(CN(Cc1ccccc1)Cc1ccc2ccccc2c1)OCCO`, for which the Activity in test [1] was determined as 53%. Also, in test [2], the inhibition was determined as 0%.

Consider `CCCCNC(=O)CN(Cc1ccccc1)Cc1ccc2ccccc2c1`, for which, in test [1], the Activity came to 54%. Besides, the inhibition in test [2] was 0%.

As for `CCOC(=O)CCCCN(Cc1ccccc1)Cc1ccc2ccccc2c1`, the Activity in test [1] came out at 52%. In test [2], this compound displayed an inhibition of 0%.

Take `O=C(CN(Cc1ccccc1)Cc1ccc2ccccc2c1)N1CCN(c2ccccc2)CC1`: in test [1], the Activity was found to be 43%. The inhibition in test [2] was 0%.

As to `O=C(O)CN(Cc1ccccc1)Cc1ccc2ccccc2c1`, in test [1], the Activity amounted to 35%. Moreover, the inhibition in test [2] is 0%.

Regarding `N#CCN(Cc1ccc(Br)cc1)Cc1ccc2ccccc2c1`, the Activity in test [1] was 45%. The compound also yielded an inhibition in test [2] of 0%.

In the case of `C#CCN(Cc1ccccc1)Cc1ccc2ccccc2c1`, the Activity in test [1] came out at 51%. Also, the inhibition in test [2] is 0%.

As to `O=C(CN(Cc1ccccc1)Cc1ccc2ccccc2c1)OCCc1ccccc1`, the Activity in test [1] is 46%. Moreover, in test [2], the inhibition turned out to be 0%.

As for `N#CCN(Cc1ccccc1)Cc1cnc2ccccc2c1`, the Activity in test [1] stood at 46%. In addition, in test [2], the inhibition was determined as 21%.

For the compound `N#CCN(Cc1ccccc1)Cc1ccc(C(F)(F)F)cc1`, the Activity in test [1] was found to be 48%. Further, the inhibition in test [2] is 0%.

`N#CCCCN(Cc1ccccc1)Cc1ccc2ccccc2c1`: the results for the Activity in test [1] and in test [7] were 68% and 47%, respectively. The Emax in test [5] was determined as 120%. Besides, the inhibition in test [2] was found to be 0%.

Consider `N#CCN(Cc1ccc(I)cc1)Cc1ccc2ccccc2c1`, for which the Activity in test [1] came out at 47%. The inhibition in test [2] worked out at 0%.
